Results from ChEMBL document CHEMBL1148276, “Oral bioavailability of a new class of micro-opioid receptor agonists containing 3,6-bis[Dmt-NH(CH(2))(n)]-2(1H)-pyrazinone with central-mediated analgesia” (J Med Chem, 2004).

Experiments:
[1] = tested on: Opioid receptors; mu & delta; experiment: Selectivity ratio of Ki of delta-opioid receptor to mu-opioid receptor; assay type: protein assay
Summary of the method: (§1)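 Competition binding at equilibrium (2.5 h, 22 °C) on rat brain P2 synaptosomal membranes, preincubated to strip endogenous opioids, washed with protease inhibitor, stored in 20% glycerol at -80 °C; [3H]DAMGO (μ) or [3H]DPDPE (δ); nonspecific binding with 2 μM unlabeled peptide; GF/C filtration; Ki by Cheng-Prusoff, duplicates, 5-8 doses, 3-5 preparations.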

[2] = biological target: Delta-type opioid receptor (Rattus norvegicus, UniProt P33533); experiment: Compound was tested for binding affinity towards opioid receptor delta 1 by displacing [3H]DPDPE radioligand in rat brain P2 synaptosomes membranes.; assay type: cell membranes; summary of the method: as §1
Mu-type opioid receptor [3] = biological target: Mu-type opioid receptor (Rattus norvegicus, UniProt P33535); experiment: Compound was tested for binding affinity towards Opioid receptor mu 1 by displacing [3H]DAGO radioligand in rat brain P2 synaptosomes membranes.; assay type: cell membranes
Mus musculus [4] = organism: Mus musculus; experiment: Potency relative to morphine in tail flick test in mice, perorally; assay type: functional
Summary of the method: (§2)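 Male Swiss-Webster mice (20-25 g); radiant-heat tail-flick, baseline 2-3 s, cutoff 8 s; dosing icv or sc in saline pH 7, po in water; readings from 10, 15 or 30 min respectively until return to baseline; AUC of latency vs time, 5-7 mice per point; relative potency from doses giving analgesia equivalent to morphine.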

Mu-type opioid receptor [5] = biological target: Mu-type opioid receptor (Cavia porcellus, UniProt P97266); experiment: Compound was tested for Opioid receptor mu 1 agonism in isolated tissues from guinea pig ileum; assay type: functional, tissue-based
Mus musculus [6] = experiment: Potency relative to morphine in tail flick test in mice, subcutaneously; assay type: functional; summary of the method: as §2
Mus musculus [7] = organism: Mus musculus; experiment: Potency relative to morphine in hot plate test in mice, perorally; Vale ranges from 0.16-0.24; assay type: functional
Mus musculus [8] = experiment: Potency relative to morphine in hot plate test in mice, intracerebroventricularly; Vale ranges from 18-21; assay type: functional
Mus musculus [9] = experiment: Potency relative to morphine in tail flick test in mice, intracerebroventricularly; Vale ranges from 50-63; assay type: functional; summary of the method: as §2
Mus musculus [10] = experiment: Potency relative to morphine in hot plate test in mice, subcutaneously; assay type: functional
[11] = biological target: Delta-type opioid receptor (Mus musculus, UniProt P32300); experiment: Compound was tested for opioid receptor delta 1 agonism or antagonism in mouse vas deferens; assay type: functional, tissue-based
Delta-type opioid receptor (Mus musculus, UniProt P32300), sequence (P32300 whole entry): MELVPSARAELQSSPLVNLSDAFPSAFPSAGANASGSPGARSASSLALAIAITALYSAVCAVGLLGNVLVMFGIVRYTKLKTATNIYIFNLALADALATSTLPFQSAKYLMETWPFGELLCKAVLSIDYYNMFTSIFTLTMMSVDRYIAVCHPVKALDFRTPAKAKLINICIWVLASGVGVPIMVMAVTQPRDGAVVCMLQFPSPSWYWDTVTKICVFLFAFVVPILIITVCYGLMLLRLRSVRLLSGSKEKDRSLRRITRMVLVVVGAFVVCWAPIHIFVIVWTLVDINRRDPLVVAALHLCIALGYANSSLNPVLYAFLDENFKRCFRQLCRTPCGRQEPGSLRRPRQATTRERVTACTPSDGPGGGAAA

Mu-type opioid receptor (Rattus norvegicus, UniProt P33535), sequence (P33535 whole entry): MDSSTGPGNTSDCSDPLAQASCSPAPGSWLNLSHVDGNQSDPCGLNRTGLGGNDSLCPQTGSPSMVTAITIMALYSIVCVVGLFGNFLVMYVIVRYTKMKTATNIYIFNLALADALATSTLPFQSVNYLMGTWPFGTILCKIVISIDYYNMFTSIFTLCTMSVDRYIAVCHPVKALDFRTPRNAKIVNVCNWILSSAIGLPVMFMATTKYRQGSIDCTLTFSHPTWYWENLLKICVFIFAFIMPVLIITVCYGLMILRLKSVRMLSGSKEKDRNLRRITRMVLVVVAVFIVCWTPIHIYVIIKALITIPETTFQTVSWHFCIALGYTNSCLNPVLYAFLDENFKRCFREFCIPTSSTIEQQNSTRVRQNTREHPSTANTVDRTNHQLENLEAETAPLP
Delta-type opioid receptor (Rattus norvegicus, UniProt P33533), sequence (P33533 whole entry): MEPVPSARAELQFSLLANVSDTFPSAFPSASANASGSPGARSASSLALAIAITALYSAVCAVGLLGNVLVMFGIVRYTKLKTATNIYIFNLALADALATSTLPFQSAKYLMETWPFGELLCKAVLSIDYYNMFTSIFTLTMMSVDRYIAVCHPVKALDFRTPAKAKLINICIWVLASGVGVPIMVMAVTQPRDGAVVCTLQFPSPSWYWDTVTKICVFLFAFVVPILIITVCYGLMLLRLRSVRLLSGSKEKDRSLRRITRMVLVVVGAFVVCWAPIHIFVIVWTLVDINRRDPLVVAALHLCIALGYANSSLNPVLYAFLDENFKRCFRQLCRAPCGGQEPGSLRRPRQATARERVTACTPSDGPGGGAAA
Mu-type opioid receptor (Cavia porcellus, UniProt P97266), sequence (P97266 whole entry): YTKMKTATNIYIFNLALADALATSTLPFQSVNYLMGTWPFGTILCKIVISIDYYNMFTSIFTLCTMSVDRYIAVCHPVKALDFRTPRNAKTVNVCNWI

Cc1nc(CCNC(=O)C(N)Cc2ccc(O)cc2)c(=O)[nH]c1CCNC(=O)C(N)Cc1ccc(O)cc1 (stereo not given)
Ratio [1]: 9.4 | Ki [2]: 2900 nM | Ki (Mu-type opioid receptor [3]): 309 nM

Cc1nc(CNC(=O)C(N)Cc2ccc(O)cc2)c(=O)[nH]c1CNC(=O)C(N)Cc1ccc(O)cc1 (stereo not given)
Ratio [1]: 4 | Ki [2]: 1830 nM

Cc1cc(O)cc(C)c1CC(N)C(=O)NCCCc1nc(O)c(CCCNC(=O)C(N)Cc2c(C)cc(O)cc2C)nc1C.Cl.Cl (stereo not given)
Activity (Mus musculus [4]): 0.42 | IC50 (Mu-type opioid receptor [5]): 1.33 nM | Activity (Mus musculus [6]): 0.63 | Activity (Mus musculus [7]): 0.24 | Ratio [1]: 307 | Ki [2]: 13.2 nM | Ki (Mu-type opioid receptor [3]): 0.042 nM | Activity (Mus musculus [8]): 21 | Activity (Mus musculus [9]): 63 | Activity (Mus musculus [10]): 0.55 | IC50 [11]: > 1000 nM

Cc1cc(O)cc(C)c1CC(N)C(=O)NCc1nc(O)c(CNC(=O)C(N)Cc2c(C)cc(O)cc2C)nc1C (stereo not given)
IC50 (Mu-type opioid receptor [5]): 1690 nM | Ratio [1]: 13.5 | Ki [2]: 15.7 nM | Ki (Mu-type opioid receptor [3]): 1.16 nM | IC50 [11]: > 10000 nM

Cc1nc(CCCCNC(=O)C(N)Cc2ccc(O)cc2)c(O)nc1CCCCNC(=O)C(N)Cc1ccc(O)cc1 (stereo not given)
Ratio [1]: 31 | Ki [2]: 2190 nM | Ki (Mu-type opioid receptor [3]): 70.2 nM

Cc1nc(CCCNC(=O)C(N)Cc2ccc(O)cc2)c(O)nc1CCCNC(=O)C(N)Cc1ccc(O)cc1 (stereo not given)
Ratio [1]: 17 | Ki [2]: 435 nM | Ki (Mu-type opioid receptor [3]): 25.7 nM

Cc1cc(O)cc(C)c1CC(N)C(=O)NCCc1nc(O)c(CCNC(=O)C(N)Cc2c(C)cc(O)cc2C)nc1C (stereo not given)
IC50 (Mu-type opioid receptor [5]): 12.9 nM | Ki [2]: 7.26 nM | IC50 [11]: > 10000 nM

Cc1cc(O)cc(C)c1CC(N)C(=O)NCCCCc1nc(O)c(CCCCNC(=O)C(N)Cc2c(C)cc(O)cc2C)nc1C (stereo not given)
IC50 (Mu-type opioid receptor [5]): 1.9 nM | Ratio [1]: 204 | Ki [2]: 23.2 nM | Ki (Mu-type opioid receptor [3]): 0.114 nM | IC50 [11]: 41.5 nM
